Assay results taken from ChEMBL document CHEMBL1806372, “Cytotoxic ring A-modified steroid analogues derived from Grundmann's ketone” (Eur J Med Chem, 2011).
Activity calls are given as the source filed them. The rule behind the calls is not given here.

Key:
Format in all cases: functional
[1] = tested on: EKVX; experiment: Growth inhibition of human EKVX cells assessed as cell growth at 10^-5 M after 48 hrs by sulforhodamine B assay; settings: read-out: Activity
Procedure, shortened: (§1)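 NCI 60-cell panel single high-dose screen: compound applied at 10^-5 M for 48 h, endpoint by sulforhodamine B protein-binding dye. Values reported as growth percent of treated cells relative to untreated control cells.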

[2] = tested on: HOP-62; experiment: Growth inhibition of human HOP62 cells assessed as cell growth at 10^-5 M after 48 hrs by sulforhodamine B assay; settings: HOP-62, 48 h, read-out: Activity; procedure, shortened: as §1
[3] = tested on: NCI-H226; experiment: Growth inhibition of human NCI-H226 cells assessed as cell growth at 10^-5 M after 48 hrs by sulforhodamine B assay; settings: NCI-H226, 48 h, read-out: Activity
Procedure, shortened: (§2)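 NCI-60 single high-dose screen run under the NCI protocol. Cells were incubated with compound at 10^-5 M for 48 h. The end point was determined by sulforhodamine B protein staining. Results are reported as percent growth of treated cells relative to untreated control cells.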

[4] = tested on: NCI-H322M; experiment: Growth inhibition of human NCI-H322M cells assessed as cell growth at 10^-5 M after 48 hrs by sulforhodamine B assay; settings: read-out: Activity; procedure, shortened: as §2
[5] = tested on: NCI-H460; experiment: Growth inhibition of human NCI-H460 cells assessed as cell growth at 10^-5 M after 48 hrs by sulforhodamine B assay; settings: NCI-H460, 48 h, read-out: Activity; procedure, shortened: as §2
[6] = tested on: HCC 2998; experiment: Growth inhibition of human HCC2998 cells assessed as cell growth at 10^-5 M after 48 hrs by sulforhodamine B assay; settings: HCC 2998, 48 h, read-out: Activity; procedure, shortened: as §1
[7] = tested on: HCT-15; experiment: Growth inhibition of human HCT15 cells assessed as cell growth at 10^-5 M after 48 hrs by sulforhodamine B assay; settings: HCT-15, 48 h, read-out: Activity; procedure, shortened: as §1
[8] = tested on: HT-29; experiment: Growth inhibition of human HT-29 cells assessed as cell growth at 10^-5 M after 48 hrs by sulforhodamine B assay; settings: HT-29, 48 h, read-out: Activity; procedure, shortened: as §1
[9] = tested on: SW-620; experiment: Growth inhibition of human SW620 cells assessed as cell growth at 10^-5 M after 48 hrs by sulforhodamine B assay; settings: SW-620, 48 h, read-out: Activity
Procedure, shortened: (§3)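 NCI 60-cell panel single-dose screen under the NCI protocol. Cells are exposed to compound at one concentration (10^-5 M) for 48 h. The end point is protein staining with sulforhodamine B. Each line is reported as percent growth of treated cells relative to untreated control cells.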

[10] = tested on: SF-539; experiment: Growth inhibition of human SF539 cells assessed as cell growth at 10^-5 M after 48 hrs by sulforhodamine B assay; settings: SF-539, 48 h, read-out: Activity; procedure, shortened: as §2
[11] = tested on: LOX IMVI; experiment: Growth inhibition of human LOXIMVI cells assessed as cell growth at 10^-5 M after 48 hrs by sulforhodamine B assay; settings: read-out: Activity; procedure, shortened: as §1
[12] = tested on: Malme-3M; experiment: Growth inhibition of human MALME-3M cells assessed as cell growth at 10^-5 M after 48 hrs by sulforhodamine B assay; settings: read-out: Activity; procedure, shortened: as §2
[13] = tested on: M14; experiment: Growth inhibition of human M14 cells assessed as cell growth at 10^-5 M after 48 hrs by sulforhodamine B assay; settings: M14, 48 h, read-out: Activity; procedure, shortened: as §2
[14] = tested on: MDA-MB-435; experiment: Growth inhibition of human MDA-MB-435 cells assessed as cell growth at 10^-5 M after 48 hrs by sulforhodamine B assay; settings: MDA-MB-435, 48 h, read-out: Activity; procedure, shortened: as §2
[15] = tested on: SK-MEL-28; experiment: Growth inhibition of human SK-MEL-28 cells assessed as cell growth at 10^-5 M after 48 hrs by sulforhodamine B assay; settings: SK-MEL-28, 48 h, read-out: Activity; procedure, shortened: as §2
[16] = tested on: UACC-257; experiment: Growth inhibition of human UACC257 cells assessed as cell growth at 10^-5 M after 48 hrs by sulforhodamine B assay; settings: UACC-257, 48 h, read-out: Activity; procedure, shortened: as §3
[17] = tested on: UACC-62; experiment: Growth inhibition of human UACC62 cells assessed as cell growth at 10^-5 M after 48 hrs by sulforhodamine B assay; settings: UACC-62, 48 h, read-out: Activity; procedure, shortened: as §3
[18] = tested on: OVCAR-5; experiment: Growth inhibition of human OVCAR5 cells assessed as cell growth at 10^-5 M after 48 hrs by sulforhodamine B assay; settings: OVCAR-5, 48 h, read-out: Activity; procedure, shortened: as §2
[19] = tested on: TK-10; experiment: Growth inhibition of human TK10 cells assessed as cell growth at 10^-5 M after 48 hrs by sulforhodamine B assay; settings: TK-10, 48 h, read-out: Activity; procedure, shortened: as §3
[20] = tested on: DU-145; experiment: Growth inhibition of human DU145 cells assessed as cell growth at 10^-5 M after 48 hrs by sulforhodamine B assay; settings: DU-145, 48 h, read-out: Activity; procedure, shortened: as §1
[21] = tested on: MDA-MB-231; experiment: Growth inhibition of human MDA-MB-231 cells assessed as cell growth at 10^-5 M after 48 hrs by sulforhodamine B assay; settings: MDA-MB-231, 48 h, read-out: Activity; procedure, shortened: as §2
[22] = tested on: MDA-MB-468; experiment: Growth inhibition of human MDA-MB-468 cells assessed as cell growth at 10^-5 M after 48 hrs by sulforhodamine B assay; settings: MDA-MB-468, 48 h, read-out: Activity; procedure, shortened: as §2
[23] = tested on: Escherichia coli; experiment: Antibacterial activity against Escherichia coli assessed as zone of inhibition at 5 uL and 32 degC after 36 hrs by disk diffusion method
Procedure, shortened: (§4)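 Disc diffusion on AC agar, each strain spread evenly over the medium; test compounds given as 1% (w/v) DMSO solutions. Plates covered and incubated 36 h at 32 °C, then the diameter of the zone of inhibited growth measured in mm. Tetracycline served as antibacterial reference.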

[24] = tested on: Streptococcus entericus; experiment: Antibacterial activity against Streptococcus entericus assessed as zone of inhibition at 5 uL and 32 degC after 36 hrs by disk diffusion method; procedure, shortened: as §4
[25] = tested on: Nakaseomyces glabratus; experiment: Antifungal activity against Candida glabrata assessed as zone of inhibition at 5 uL and 28 degC after 36 hrs by disk diffusion method
Procedure, shortened: (§5)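 Agar disc diffusion with the test compound applied as a 1% (w/v) DMSO solution. Yeasts were grown on AC agar and Aspergillus niger on potato dextrose broth agar, each strain spread evenly. Plates were covered and kept 36 h at 28 °C, and the inhibition zone diameter was read in mm. Clotrimazole served as reference.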

[26] = tested on: Aspergillus niger; experiment: Antifungal activity against Aspergillus niger assessed as zone of inhibition at 5 uL and 28 degC after 36 hrs by disk diffusion method; procedure, shortened: as §5
[27] = Antifungal activity against Hyphopichia burtonii assessed as zone of inhibition at 5 uL and 28 degC after 36 hrs by disk diffusion method; procedure, shortened: as §5
[28] = tested on: HL-60(TB); experiment: Growth inhibition of human HL-60(TB) cells assessed as cell growth at 10^-5 M after 48 hrs by sulforhodamine B assay; settings: HL-60, 48 h, read-out: Activity
Procedure, shortened: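 NCI single high-dose screen across the 60-cell panel (leukemia, melanoma, lung, colon, brain, breast, ovary, kidney, prostate), run per NCI protocol. Cells incubated with compound at 10^-5 M for 48 h. Sulforhodamine B protein-binding dye end point. Reported as growth percent of treated vs untreated control cells.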

[29] = tested on: SR; experiment: Growth inhibition of human SR cells assessed as cell growth at 10^-5 M after 48 hrs by sulforhodamine B assay; settings: read-out: Activity; procedure, shortened: as §3

## CC(C)CCC[C@@H](C)[C@H]1CC[C@H]2[C@@H]3CCN4C(=O)CCC(=O)N4[C@@H]3CC[C@]12C
[1]
  growth at 10 µM: 83.3%
[2]
  growth at 10 µM: 87.7%
[3]
  growth at 10 µM: 90.3%
[4]
  growth at 10 µM: 117%
[5]
  growth at 10 µM: 107%
[6]
  growth at 10 µM: 86.6%
[7]
  growth at 10 µM: 106%
[8]
  growth at 10 µM: 87.9%
[9]
  growth at 10 µM: 93.2%
[10]
  growth at 10 µM: 104%
[11]
  growth at 10 µM: 84.5%
[12]
  growth at 10 µM: 95.6%
[13]
  growth at 10 µM: 90.5%
[14]
  growth at 10 µM: 97.7%
[15]
  growth at 10 µM: 76.4%
[16]
  growth at 10 µM: 76.2%
[17]
  growth at 10 µM: 88.1%
[18]
  growth at 10 µM: 91.5%
[19]
  growth at 10 µM: 108%
[20]
  growth at 10 µM: 100%
[21]
  growth at 10 µM: 98.2%
[22]
  growth at 10 µM: 122%
[23]
  diameter of the inhibition zone (DIZ): 11 mm
[24]
  diameter of the inhibition zone (DIZ): 10 mm
[25]
  diameter of the inhibition zone (DIZ): inactive
[26]
  diameter of the inhibition zone (DIZ): inactive
[27]
  inhibition zone (IZ): 15 mm
[28]
  growth at 10 µM: 72%
[29]
  growth at 10 µM: 79.7%

## CC(C)CCC[C@@H](C)[C@H]1CC[C@H]2C3=CC[C@@H]4C(=O)C=CC(=O)[C@@H]4[C@@H]3CC[C@]12C
[1]
  growth at 10 µM: -10%
[2]
  growth at 10 µM: 12.1%
[3]
  growth at 10 µM: 42%
[4]
  growth at 10 µM: 42.6%
[5]
  growth at 10 µM: 2.88%
[6]
  growth at 10 µM: -75.5%
[7]
  growth at 10 µM: 11.3%
[8]
  growth at 10 µM: 7.56%
[9]
  growth at 10 µM: 20.4%
[10]
  growth at 10 µM: 38.2%
[11]
  growth at 10 µM: -43.4%
[12]
  growth at 10 µM: 17.5%
[13]
  growth at 10 µM: 5.05%
[14]
  growth at 10 µM: -16.4%
[15]
  growth at 10 µM: -48.5%
[16]
  growth at 10 µM: 28.7%
[17]
  growth at 10 µM: -63.2%
[18]
  growth at 10 µM: 7.74%
[19]
  growth at 10 µM: -36.6%
[20]
  growth at 10 µM: 26.6%
[21]
  growth at 10 µM: 28.6%
[22]
  growth at 10 µM: 2.69%
[23]
  diameter of the inhibition zone (DIZ): inactive
[24]
  diameter of the inhibition zone (DIZ): inactive
[25]
  diameter of the inhibition zone (DIZ): inactive
[26]
  diameter of the inhibition zone (DIZ): inactive
[27]
  diameter of the inhibition zone (DIZ): inactive
[28]
  growth at 10 µM: -5.46%
[29]
  growth at 10 µM: 13.2%

## CC(C)CCC[C@@H](C)[C@H]1CC[C@H]2C3=CCn4c(=O)ccc(=O)n4[C@@H]3CC[C@]12C
[1]
  growth at 10 µM: -82.2%
[2]
  growth at 10 µM: -93.3%
[3]
  growth at 10 µM: -91.8%
[4]
  growth at 10 µM: -55.3%
[5]
  growth at 10 µM: -89.9%
[6]
  growth at 10 µM: -100%
[7]
  growth at 10 µM: -63.7%
[8]
  growth at 10 µM: -97.5%
[9]
  growth at 10 µM: -91.6%
[10]
  growth at 10 µM: -96.8%
[11]
  growth at 10 µM: -89.5%
[12]
  growth at 10 µM: -98%
[13]
  growth at 10 µM: -87.1%
[14]
  growth at 10 µM: -57.4%
[15]
  growth at 10 µM: -100%
[16]
  growth at 10 µM: -97.5%
[17]
  growth at 10 µM: -82.4%
[18]
  growth at 10 µM: -84.3%
[19]
  growth at 10 µM: -83.1%
[20]
  growth at 10 µM: -93.7%
[21]
  growth at 10 µM: -89.2%
[22]
  growth at 10 µM: -49%
[23]
  diameter of the inhibition zone (DIZ): inactive
[24]
  diameter of the inhibition zone (DIZ): 7 mm
[25]
  diameter of the inhibition zone (DIZ): 8 mm
[26]
  diameter of the inhibition zone (DIZ): inactive
[27]
  inhibition zone (IZ): 10 mm
[28]
  growth at 10 µM: -43.3%
[29]
  growth at 10 µM: -34.6%
